Consider one compound from ChEMBL document CHEMBL2396655, “Design, synthesis, and biological evaluation of (E)-N-aryl-2-arylethenesulfonamide analogues as potent and orally bioavailable microtubule-targeted anticancer agents” (J Med Chem, 2013).

By IC50 is commonly meant the concentration that gives 50% inhibition. In general, kinetic solubility refers to solubility judged after dilution from a stock solution rather than from solid. Broadly, the GI50 is the concentration giving 50% growth inhibition. A higher GI50 goes with less potent growth inhibition.

Each structure is given as a SMILES string. Values after ≈ are worked out from the molar mass of the structure shown. Active and inactive are the calls of the source. The rule behind the calls is not given here.

One series deals with Mus musculus. Kind of series: Elimination half life in ICR mouse at 5 mg/kg, iv by LC-MS/MS analysis. The format is ADME, organism-based. On the set-up: dose 5 mg/kg, route intravenous. Conditions: in vivo. Put shortly:
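Male ICR mice, 6–8 weeks old, N=3 per group. Single 5 mg/kg dose in NMP:PEG300:water (1:4:5 v/v), given as IV bolus or oral gavage. Serial arterial blood was drawn through a carotid cannula at 2–360 min. Plasma was protein-precipitated with acetonitrile containing internal standard and assayed by LC/MS/MS. Parameters were derived by noncompartmental analysis.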

Another series addresses Tubulin (Sus scrofa) (UniProt P02554+P02550). Kind of series: Competitive binding affinity to pig brain tubulin vinblastine binding site at 0.1 to 100 uM after 1 hr by mass spectrophotometric analysis in presence of vinblastine. Put shortly: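 Porcine brain tubulin (1.0 mg/mL) in PIPES 80 mM, MgCl₂ 2 mM, EGTA 0.5 mM, pH 6.9, at 37 °C. […] Competitor was 0.1–100 μM for 1 h. Unbound ligand in the 30 kDa ultrafiltrate was measured by MS. Runs were in triplicate; IC50 came from a Hill fit.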

For another series, the target named is Tubulin (Sus scrofa, UniProt P02554+P02550). The series is described as follows: Competitive binding affinity to pig brain tubulin colchicine binding site after 1 hr by mass spectrophotometric analysis in presence of colchicine. The format is tissue-based. The procedure, abridged: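 Porcine brain tubulin (1.0 mg/mL) in PIPES 80 mM, MgCl₂ 2 mM, EGTA 0.5 mM, pH 6.9, at 37 °C. Competitor was 0.1–100 μM for 1 h. Unbound ligand in the 30 kDa ultrafiltrate was measured by MS. Runs were in triplicate; IC50 came from a Hill fit.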

Series [1] relates to DU-145. The series is described as follows: Mitotoic arrest in human DU145 cells assessed as misalignment of chromosomes at 25 nM after 24 hrs by FITC and propidium iodide staining-based confocal laser microscopic analysis. The series is classed as functional, cell-based. Put shortly:
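DU145 cells grown on glass coverslips, exposed to 0.025 μM for 24 h, fixed in 4% paraformaldehyde, permeabilized in PBS with 10% FBS/0.1% Triton X-100, stained with FITC-conjugated anti-α-tubulin (DM1A, 1 h, 37 °C) and propidium iodide (1 μg/mL, 5 min), then imaged by confocal microscopy (60× objective, XYZ-sectioning); DMSO-treated cells as vehicle.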

Series [2] has as its system DU-145. Kind of series: Cell cycle arrest in human DU145 cells assessed as accumulation at G2/M phase at 0.02 uM after 24 hrs by propidium iodide staining-based FACS flow cytometric analysis. The format is functional. The procedure, abridged:
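DU145 cells were plated at 1.0×10⁶ per dish in DMEM/10% FBS and treated 24 h later with increasing concentrations. After 24 h, attached and floating cells were pooled and fixed in ice-cold 70% ethanol for at least 24 h. Cells were stained with propidium iodide (50 μg/mL) plus RNase A for 30 min at 37 °C, then read on a FACScan with cell-cycle modelling.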
(In general: In flow cytometry, cells or beads pass a laser one at a time.)

Series [3] in a line: Solubility of the compound in PBS by nephelometric analysis. The series is classed as physicochemical. Put shortly: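 Aqueous solubility in PBS was measured by nephelometry; the limit of complete solubility was taken as the concentration giving a statistical increase of light scattering over blank.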
The next series relates to Plasma. Kind of series: Plasma protein binding in rat at 10 to 50 uM by equilibrium dialysis. The series is classed as ADME, cell-free.
Series [4] is described as follows: Cytotoxicity against human H80 cells after 96 hrs by trypan blue exclusion assay. The series is classed as functional. Conditions: H80, 96 h. The procedure, abridged: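 Cells were grown in DMEM or RPMI with 10% FBS and plated at 2.5×10⁴ cells/well in 12-well dishes. Compounds were added 24 h later at various concentrations. After 96 h, viable cells were counted by trypan blue exclusion from duplicate wells. Results are the mean of two independent experiments.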

Consider `COc1cc(OC)c(/C=C/S(=O)(=O)Nc2ccc(OC)c(N)c2)c(OC)c1`, for which, in the series on Mus musculus, the “beta t1/2” value turned out to be 1.7 h. Also, the result at Tubulin (Sus scrofa) was inactive. Further, the IC50 on Tubulin was 3.68 µM. Further, the outcome with DU-145 [1] and with DU-145 [2] was Active. In series [3], this compound registered a kinetic solubility of 62.5 µM (≈ 24.7 µg/mL). This compound came in with a PPB in the series on Plasma of 99.73%. Growth in series [4] was halved (GI50) at 4 nM.
